Test results taken from ChEMBL document CHEMBL1781932 (J Med Chem, 2011).
≈ marks a conversion by molar mass, not a printed value.

Assays:
[1] = AUC (0 to infinity) in Sprague-Dawley rat at 1 mg/kg, iv administered as single dose measured after 24 to 48 hrs; assay type: ADME, organism-based; design: time infinity, dose 1 mg/kg, route intravenous; settings: plasma
Summary of the method: (§1)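 Sprague-Dawley rats (n = 3) were fasted overnight (minimum 12 h) and given a single dose, iv 1 mg/kg or oral 10 mg/kg, in sterile water. Samples were taken over 24–48 h. PK parameters came from noncompartmental analysis.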

[2] = Clearance in Sprague-Dawley rat at 1 mg/kg, iv administered as single dose measured after 24 to 48 hrs; assay type: ADME, organism-based; design: dose 1 mg/kg, route intravenous; settings: in vivo; summary of the method: as §1
[3] = Apparent volume of distribution in Sprague-Dawley rat at 1 mg/kg, iv administered as single dose measured after 24 to 48 hrs; settings: in vivo
[4] = Elimination half life in Sprague-Dawley rat at 1 mg/kg, iv administered as single dose; assay type: ADME, organism-based; design: dose 1 mg/kg, route intravenous; settings: in vivo, read-out: beta t1/2 (converted); summary of the method: as §1
Staphylococcus aureus [5] = assay: Antimicrobial activity against tetracycline-susceptible Staphylococcus aureus Smith isolate 100 infected in iv dosed mouse systemic infection model assessed as survival of mouse administered 60 mins post infection measured up to 48 hrs; assay type: functional; settings: Smith isolate 100, iv, read-out: PD50
Summary of the method: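 Mouse septicemia model with S. aureus ATCC 13709 mixed with 5% mucin, given intraperitoneally at 2.1×10^6 cfu/mouse. Compound was dosed intravenously 60 min after infection at 0.3–30 mg/kg in sterile water, 6 mice/dose group, with untreated infection controls. Survival was followed over 48 h. PD50 was derived by Probit analysis with 95% CI.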

Staphylococcus aureus [6] = assay: Antimicrobial activity against tetracycline-susceptible Staphylococcus aureus isolate 101 by CLSI dilution method; assay type: functional
Staphylococcus aureus [7] = assay: Antimicrobial activity against methicillin-, tetracycline-resistant Staphylococcus aureus isolate 161 harboring tetM gene by CLSI dilution method; assay type: functional
Staphylococcus aureus [8] = assay: Antimicrobial activity against tetracycline-resistant Staphylococcus aureus isolate 158 harboring tetK gene by CLSI dilution method; assay type: functional
Enterococcus faecalis [9] = assay: Antimicrobial activity against tetracycline-susceptible Enterococcus faecalis isolate 103 by CLSI dilution method; assay type: functional
Summary of the method: (§2)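 Broth microdilution per CLSI in fresh cation-adjusted Mueller Hinton broth, kept at 4 °C before testing, with defibrinated horse blood added as appropriate. Strains were from ATCC. MIC in µg/mL. Runs were accepted when comparator antibiotics against ATCC quality-control strains fell within recommended ranges.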

Enterococcus faecalis [10] = assay: Antimicrobial activity against tetracycline-resistant Enterococcus faecalis isolate 159 harboring […] gene by CLSI dilution method; assay type: functional
Streptococcus pneumoniae [11] = assay: Antimicrobial activity against tetracycline-susceptible Streptococcus pneumoniae isolate 106 by CLSI dilution method; assay type: functional; summary of the method: as §2
Streptococcus pneumoniae [12] = assay: Antimicrobial activity against tetracycline-resistant Streptococcus pneumoniae isolate 160 harboring tetM gene by CLSI dilution method; assay type: functional
Escherichia coli [13] = assay: Antimicrobial activity against tetracycline-susceptible Escherichia coli isolate 107 by CLSI dilution method; assay type: functional; summary of the method: as §2
Escherichia coli [14] = assay: Antimicrobial activity against tetracycline-resistant Escherichia coli isolate 155 harboring tetA gene by CLSI dilution method; assay type: functional
Acinetobacter baumannii = assay: Antimicrobial activity against tetracycline-susceptible Acinetobacter baumannii isolate 110 by CLSI dilution method; assay type: functional; summary of the method: as §2
Pseudomonas aeruginosa = assay: Antimicrobial activity against tetracycline-susceptible Pseudomonas aeruginosa isolate 111 by CLSI dilution method; assay type: functional; summary of the method: as §2
Enterobacter cloacae = assay: Antimicrobial activity against tetracycline-susceptible Enterobacter cloacae isolate 108 by CLSI dilution method; assay type: functional; summary of the method: as §2
Klebsiella pneumoniae [15] = assay: Antimicrobial activity against tetracycline-susceptible Klebsiella pneumoniae isolate 109 by CLSI dilution method; assay type: functional; summary of the method: as §2
Klebsiella pneumoniae [16] = assay: Antimicrobial activity against tetracycline-resistant Klebsiella pneumoniae isolate 153 harboring tetA gene by CLSI dilution method; assay type: functional
[17] = Cmax in Sprague-Dawley rat at 1 mg/kg, iv administered as single dose measured after 24 to 48 hrs; assay type: ADME, organism-based; design: dose 1 mg/kg, route intravenous; settings: in vivo; summary of the method: as §1
Rattus norvegicus = assay: Oral bioavailability in Sprague-Dawley rat at 10 mg/kg administered as single dose; assay type: ADME, organism-based; settings: in vivo; summary of the method: as §1
Staphylococcus aureus [18] = assay: Antimicrobial activity against tetracycline-susceptible Staphylococcus aureus Smith isolate 100 by CLSI dilution method; assay type: functional
Staphylococcus aureus [19] = assay: Antimicrobial activity against tetracycline-susceptible Staphylococcus aureus Smith isolate 100 infected in po dosed mouse systemic infection model assessed as survival of mouse administered 60 mins post infection measured after 48 hrs; assay type: functional; settings: Smith isolate 100, po, read-out: PD50
Summary of the method: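 Mouse septicemia model with S. aureus ATCC 13709 in 5% mucin, inoculated intraperitoneally at 2.1×10^6 cfu/mouse. Oral gavage dosing began 60 min post-infection at 0.3–30 mg/kg in sterile water, 6 mice/dose group, with untreated infection controls. Survival was assessed over 48 h. PD50 was obtained by Probit analysis with 95% CI.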

CN(C)[C@@H]1C(O)=C(C(N)=O)C(=O)[C@@]2(O)C(O)=C3C(=O)c4c(c(F)c5ccc(CN6CCC6)cc5c4O)C[C@H]3C[C@@H]12
AUC(0-inf) [1]: 354 ng·h/mL | clearance [2]: 52.4 mL/min/kg | Vd [3]: 41.9 L/kg | half-life [4]: 8.01 h | ED50 (Staphylococcus aureus [5]): 0.3 mg/kg | MIC (Staphylococcus aureus [6]): 0.25 µg/mL (≈ 0.453 µM) | MIC (Staphylococcus aureus [7]): 1 µg/mL (≈ 1.81 µM) | MIC (Staphylococcus aureus [8]): 0.25 µg/mL (≈ 0.453 µM) | MIC (Enterococcus faecalis [9]): 0.25 µg/mL (≈ 0.453 µM) | MIC (Enterococcus faecalis [10]): 2 µg/mL (≈ 3.63 µM) | MIC (Streptococcus pneumoniae [11]): 0.0625 µg/mL (≈ 0.113 µM) | MIC (Streptococcus pneumoniae [12]): 0.125 µg/mL (≈ 0.227 µM) | MIC (Escherichia coli [13]): 1 µg/mL (≈ 1.81 µM) | MIC (Escherichia coli [14]): 4 µg/mL (≈ 7.25 µM) | MIC (Acinetobacter baumannii): 0.5 µg/mL (≈ 0.907 µM) | MIC (Pseudomonas aeruginosa): 32 µg/mL (≈ 58 µM) | MIC (Enterobacter cloacae): 2 µg/mL (≈ 3.63 µM) | MIC (Klebsiella pneumoniae [15]): 2 µg/mL (≈ 3.63 µM) | MIC (Klebsiella pneumoniae [16]): 4 µg/mL (≈ 7.25 µM) | Cmax [17]: 73 ng/mL

COCCNCc1ccc2cc3c(c(O)c2c1)C(=O)C1=C(O)[C@]2(O)C(=O)C(C(N)=O)=C(O)[C@@H](N(C)C)[C@@H]2C[C@@H]1C3
AUC(0-inf) [1]: 1980 ng·h/mL | clearance [2]: 8.43 mL/min/kg | Vd [3]: 3.78 L/kg | half-life [4]: 5.19 h | F (Rattus norvegicus): 2.8% | ED50 (Staphylococcus aureus [5]): 0.43 mg/kg | MIC (Staphylococcus aureus [6]): 0.25 µg/mL (≈ 0.453 µM) | MIC (Staphylococcus aureus [7]): 4 µg/mL (≈ 7.25 µM) | MIC (Staphylococcus aureus [8]): 0.5 µg/mL (≈ 0.906 µM) | MIC (Enterococcus faecalis [9]): 0.5 µg/mL (≈ 0.906 µM) | MIC (Enterococcus faecalis [10]): 8 µg/mL (≈ 14.5 µM) | MIC (Streptococcus pneumoniae [11]): 0.0156 µg/mL (≈ 0.0283 µM) | MIC (Streptococcus pneumoniae [12]): 0.5 µg/mL (≈ 0.906 µM) | MIC (Escherichia coli [13]): 1 µg/mL (≈ 1.81 µM) | MIC (Escherichia coli [14]): 8 µg/mL (≈ 14.5 µM) | MIC (Acinetobacter baumannii): 1 µg/mL (≈ 1.81 µM) | MIC (Pseudomonas aeruginosa): 32 µg/mL (≈ 58 µM) | MIC (Enterobacter cloacae): 2 µg/mL (≈ 3.63 µM) | MIC (Klebsiella pneumoniae [15]): 4 µg/mL (≈ 7.25 µM) | MIC (Klebsiella pneumoniae [16]): 8 µg/mL (≈ 14.5 µM) | MIC (Staphylococcus aureus [18]): 1 µg/mL (≈ 1.81 µM) | Cmax [17]: 633 ng/mL

CN(C)[C@@H]1C(O)=C(C(N)=O)C(=O)[C@@]2(O)C(O)=C3C(=O)c4c(O)cccc4[C@@](C)(O)[C@H]3C[C@@H]12 [TETRACYCLINE]
ED50 (Staphylococcus aureus [19]): 8.1 mg/kg | ED50 (Staphylococcus aureus [5]): 0.35 mg/kg | MIC (Staphylococcus aureus [18]): 0.25 µg/mL (≈ 0.563 µM) | Cmax [17]: 583 ng/mL

CC(C)CNCc1ccc2cc3c(c(O)c2c1)C(=O)C1=C(O)[C@]2(O)C(=O)C(C(N)=O)=C(O)[C@@H](N(C)C)[C@@H]2C[C@@H]1C3
AUC(0-inf) [1]: 2680 ng·h/mL | clearance [2]: 6.22 mL/min/kg | Vd [3]: 3.16 L/kg | half-life [4]: 5.87 h | F (Rattus norvegicus): 1.9% | ED50 (Staphylococcus aureus [5]): 0.62 mg/kg | MIC (Staphylococcus aureus [6]): 0.25 µg/mL (≈ 0.455 µM) | MIC (Staphylococcus aureus [7]): 4 µg/mL (≈ 7.28 µM) | MIC (Staphylococcus aureus [8]): 0.25 µg/mL (≈ 0.455 µM) | MIC (Enterococcus faecalis [9]): 0.5 µg/mL (≈ 0.91 µM) | MIC (Enterococcus faecalis [10]): 4 µg/mL (≈ 7.28 µM) | MIC (Streptococcus pneumoniae [11]): 0.0156 µg/mL (≈ 0.0284 µM) | MIC (Streptococcus pneumoniae [12]): 0.25 µg/mL (≈ 0.455 µM) | MIC (Escherichia coli [13]): 1 µg/mL (≈ 1.82 µM) | MIC (Escherichia coli [14]): 4 µg/mL (≈ 7.28 µM) | MIC (Acinetobacter baumannii): 0.5 µg/mL (≈ 0.91 µM) | MIC (Pseudomonas aeruginosa): 32 µg/mL (≈ 58.2 µM) | MIC (Enterobacter cloacae): 2 µg/mL (≈ 3.64 µM) | MIC (Klebsiella pneumoniae [15]): 4 µg/mL (≈ 7.28 µM) | MIC (Klebsiella pneumoniae [16]): 4 µg/mL (≈ 7.28 µM) | MIC (Staphylococcus aureus [18]): 1 µg/mL (≈ 1.82 µM) | Cmax [17]: 891 ng/mL

COc1c2c(c(O)c3cc(CNC4CC4)ccc13)C(=O)C1=C(O)[C@]3(O)C(=O)C(C(N)=O)=C(O)[C@@H](N(C)C)[C@@H]3C[C@@H]1C2
AUC(0-inf) [1]: 385 ng·h/mL | clearance [2]: 45.4 mL/min/kg | Vd [3]: 8.4 L/kg | half-life [4]: 2.17 h | F (Rattus norvegicus): 12.5% | ED50 (Staphylococcus aureus [5]): 0.6 mg/kg | MIC (Staphylococcus aureus [6]): 0.0625 µg/mL (≈ 0.111 µM) | MIC (Staphylococcus aureus [7]): 2 µg/mL (≈ 3.55 µM) | MIC (Staphylococcus aureus [8]): 0.0313 µg/mL (≈ 0.0555 µM) | MIC (Enterococcus faecalis [9]): 0.0625 µg/mL (≈ 0.111 µM) | MIC (Enterococcus faecalis [10]): 2 µg/mL (≈ 3.55 µM) | MIC (Streptococcus pneumoniae [11]): 0.0156 µg/mL (≈ 0.0277 µM) | MIC (Streptococcus pneumoniae [12]): 0.125 µg/mL (≈ 0.222 µM) | MIC (Escherichia coli [13]): 0.5 µg/mL (≈ 0.887 µM) | MIC (Escherichia coli [14]): 8 µg/mL (≈ 14.2 µM) | MIC (Acinetobacter baumannii): 0.25 µg/mL (≈ 0.444 µM) | MIC (Pseudomonas aeruginosa): 16 µg/mL (≈ 28.4 µM) | MIC (Enterobacter cloacae): 4 µg/mL (≈ 7.1 µM) | MIC (Klebsiella pneumoniae [15]): 2 µg/mL (≈ 3.55 µM) | MIC (Klebsiella pneumoniae [16]): 8 µg/mL (≈ 14.2 µM) | MIC (Staphylococcus aureus [18]): 0.25 µg/mL (≈ 0.444 µM) | Cmax [17]: 124 ng/mL

CN(C)[C@@H]1C(O)=C(C(N)=O)C(=O)[C@@]2(O)C(O)=C3C(=O)c4c(c(F)c5ccc(CNC(C)(C)C)cc5c4O)C[C@H]3C[C@@H]12
AUC(0-inf) [1]: 975 ng·h/mL | clearance [2]: 17.7 mL/min/kg | Vd [3]: 11.9 L/kg | half-life [4]: 7.82 h | F (Rattus norvegicus): 1.2% | ED50 (Staphylococcus aureus [5]): 0.35 mg/kg | MIC (Staphylococcus aureus [6]): 0.5 µg/mL (≈ 0.881 µM) | MIC (Staphylococcus aureus [7]): 1 µg/mL (≈ 1.76 µM) | MIC (Staphylococcus aureus [8]): 0.0156 µg/mL (≈ 0.0275 µM) | MIC (Enterococcus faecalis [9]): 0.0313 µg/mL (≈ 0.0551 µM) | MIC (Enterococcus faecalis [10]): 1 µg/mL (≈ 1.76 µM) | MIC (Streptococcus pneumoniae [11]): 0.0156 µg/mL (≈ 0.0275 µM) | MIC (Streptococcus pneumoniae [12]): 0.0313 µg/mL (≈ 0.0551 µM) | MIC (Escherichia coli [14]): 4 µg/mL (≈ 7.05 µM) | MIC (Acinetobacter baumannii): 0.25 µg/mL (≈ 0.44 µM) | MIC (Pseudomonas aeruginosa): 16 µg/mL (≈ 28.2 µM) | MIC (Klebsiella pneumoniae [15]): 2 µg/mL (≈ 3.52 µM) | MIC (Klebsiella pneumoniae [16]): 4 µg/mL (≈ 7.05 µM) | MIC (Staphylococcus aureus [18]): 0.5 µg/mL (≈ 0.881 µM) | Cmax [17]: 278 ng/mL
